Results on three molecules are retold here after ChEMBL document CHEMBL1909566, “Diverse metabolic profiles of a Streptomyces strain isolated from a hyper-arid environment” (2011).

Common to all, as to assay type: functional
The test system of one experiment is Escherichia coli. In words: Antibacterial activity against Escherichia coli ATCC 25922 after 18 hrs by […]. As to conditions: ATCC 25922, 18 h. In outline: (§1)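 Compounds were first screened by agar diffusion, with filter-paper disks of ampicillin (10 μg), oxolinic acid (2 μg) or oxytetracycline (30 μg) as positive controls. For MICs, strains were grown in Müller-Hinton broth to early stationary phase and diluted to OD600 = 0.005. Compound dilutions were added in DMSO (final 10%). Growth was read at OD620 after 18 h at 37 C, in duplicate with two independent cultures.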
(In general: A growth-free zone around the sample is the usual read-out of agar diffusion tests.)

Another experiment concerns Listeria monocytogenes. In words: Antibacterial activity against Listeria monocytogenes ATCC 19115 after 18 hrs by […]. The note with it: ATCC 19115, 18 h. An outline of the steps:
as §1

The subject of another experiment is Vibrio parahaemolyticus. The experiment is described as follows: Antibacterial activity against Vibrio parahaemolyticus NCTC 10441 after 18 hrs by […]. The note with it: NCTC 10441, 18 h. In outline:
as §1

In a further experiment the test system is Staphylococcus aureus. In words: Antibacterial activity against Staphylococcus aureus ATCC 25293 after 18 hrs by […]. The note with it: ATCC 25923, 18 h, in the assay text read “ATCC 25923” for “ATCC 25293”. In outline: as §1
In a further experiment the test system is Bacillus subtilis. In words: Antibacterial activity against Bacillus subtilis NCTC 2116 after 18 hrs by […]. As to conditions: NCTC 2116, 18 h. An outline of the steps: as §1

≈ marks a conversion by molar mass, not a printed value.

The MIC is the lowest concentration found to suppress growth. A high value points to a less susceptible organism. In the case of `CC/C=C/[C@H]1C/C=C/C=C\[C@H](O)C[C@@H](O)[C@@H](C)/C=C/C[C@@H](C)/C=C/C=C(C)/C=C/C(=O)O1` [CHAXALACTIN A], the MIC in the experiment with Escherichia coli is above 20 µg/mL; in the experiment on Listeria monocytogenes, 6.3 µg/mL (≈ 14.3 µM); against Vibrio parahaemolyticus, 12.5 µg/mL (≈ 28.4 µM); in the experiment on Staphylococcus aureus it was 0.4 µg/mL (≈ 0.908 µM); in the experiment with Bacillus subtilis it was 3.1 µg/mL (≈ 7.04 µM).
As for `CC/C=C/[C@H]1C/C=C/C=C\[C@H](O)[C@@H](O)[C@@H](O)[C@@H](C)/C=C/C[C@@H](C)/C=C/C=C(C)/C=C/C(=O)O1` [CHAXALACTIN B], the MIC against Escherichia coli is above 20 µg/mL; in the experiment on Listeria monocytogenes, 5 µg/mL (≈ 10.9 µM); with Vibrio parahaemolyticus, 20 µg/mL (≈ 43.8 µM); against Staphylococcus aureus it was 0.2 µg/mL (≈ 0.438 µM); against Bacillus subtilis, 5 µg/mL (≈ 10.9 µM).
In the case of `CC/C=C/[C@H]1C/C=C/C=C\[C@H](OC)[C@@H](O)[C@@H](O)[C@@H](C)/C=C/C[C@@H](C)/C=C/C=C(C)/C=C/C(=O)O1` [CHAXALACTIN C], the minimal inhibitory concentration (MIC) against Escherichia coli is above 20 µg/mL; with Listeria monocytogenes it was 6.3 µg/mL (≈ 13.4 µM); in the experiment on Vibrio parahaemolyticus it was 12.5 µg/mL (≈ 26.6 µM); in the experiment with Staphylococcus aureus, 0.8 µg/mL (≈ 1.7 µM); against Bacillus subtilis, 6.3 µg/mL (≈ 13.4 µM).
